Assay results taken from ChEMBL document CHEMBL2069284, “Synthesis and selective anticancer activity of steroidal glycoconjugates” (Eur J Med Chem, 2012).

Assays:
[1] = tested on: Ca-Ski; assay: Antiproliferative activity against human CaSki cells after 24 hrs by crystal violet staining-based method; assay type: functional, cell-based
Procedure, shortened: (§1)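 Cells were cultured in RPMI-1640 with 5% newborn calf serum and benzylpenicillin at 37 °C, 5% CO2, and used in exponential growth. Cells were seeded at 7500/well, grown 24 h, then exposed to a concentration range. Controls received 1% DMSO vehicle. After 24 h, growth was read by crystal violet staining as absorbance at 590 nm, and IC50 was derived.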

[2] = (§2) Antiproliferative activity against human ViBo cells after 24 hrs by crystal violet staining-based method; assay type: functional, cell-based; procedure, shortened: as §1
[3] = tested on: ViBo; assay: as §2; assay type: functional, cell-based; procedure, shortened: as §1
[4] = tested on: Ca-Ski; assay: Cytotoxicity against human CaSki cells assessed as LDH release at antiproliferative IC50 after 24 hrs; assay type: cell-based
Procedure, shortened: (§3)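 Membrane damage was measured as LDH released into the culture supernatant 24 h after treatment; Triton X-100 lysis served as the total-lysis reference and DMSO as the vehicle control. For HeLa, CaSki and ViBo, 7500 cells/well were seeded and the medium was replaced after 24 h before treatment. Data are mean ± SD of three independent experiments in triplicate, analyzed by ANOVA with Tukey's test.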

[5] = tested on: PBMC; assay: Antiproliferative activity against PHA-stimulated and CFSE-labeled human PBMC assessed as proliferation of enriched lymphocyte population at antiproliferative IC50 after 72 hrs by flow cytometric analysis (reference value: 90.13%); assay type: cell-based
Procedure, shortened: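 Enriched lymphocytes from a normal blood donor were obtained by removing cells adherent after 1 h at 37 °C, 5% CO2, then resuspended in RPMI-1640 at 1 × 10⁶ cells/mL. Cells were CFSE-labeled for 15 min at room temperature in the dark, PHA-stimulated and/or treated, and plated at 2 × 10⁵ cells/well with five replicates. After 72 h at 37 °C, cells were PBS-washed, fixed in 1% formaldehyde, and analyzed by flow cytometry (≥20,000 events).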

[6] = Cytotoxicity against human ViBo cells assessed as LDH release at antiproliferative IC50 after 24 hrs; assay type: cell-based; procedure, shortened: as §3
[7] = tested on: HeLa; assay: Antiproliferative activity against human HeLa cells after 24 hrs by crystal violet staining-based method; assay type: functional, cell-based; procedure, shortened: as §1
[8] = tested on: HeLa; assay: Cytotoxicity against human HeLa cells assessed as LDH release at antiproliferative IC50 after 24 hrs; assay type: cell-based; procedure, shortened: as §3
[9] = Cytotoxicity against human lymphocytes assessed as LDH release at antiproliferative IC50 after 24 hrs; assay type: cell-based; conditions: lymphocyte; procedure, shortened: as §3

IC50 [7] [µM] | SMILES | IC50 [1] [µM] | inhibition [1] | IC50 [2] [µM] | inhibition [3] | Activity [4] | Activity [5] [%] | Activity [6] | inhibition [7] | Activity [8] | Activity [9]
81 | CC(=O)N[C@H]1[C@H](O[C@H]2CC[C@@]3(C)C(=CC[C@H]4[C@@H]5C[C@@H]6O[C@]7(CC[C@@H](C)CO7)[C@@H](C)[C@@H]6[C@@]5(C)CC[C@@H]43)C2)O[C@H](CO)[C@@H](O)[C@@H]1O | 80 | Dose-dependent effect | 81 | Dose-dependent effect | Non-toxic | 72.58 | Non-toxic | Dose-dependent effect | Non-toxic | Non-toxic
129 | CC(=O)N[C@H]1[C@H](O[C@H]2CC[C@@]3(C)[C@@H](CC[C@@H]4[C@@H]3CC(=O)[C@]3(C)[C@@H]5[C@H](C[C@@H]43)O[C@]3(CC[C@@H](C)CO3)[C@H]5C)C2)O[C@H](CO)[C@@H](O)[C@@H]1O | 136 | Dose-dependent effect | > 142 | Dose-dependent effect | Non-toxic | 75.59 | Non-toxic | Dose-dependent effect | Non-toxic | Non-toxic
41 | C[C@@H]1CC[C@@]2(OC1)O[C@H]1C[C@H]3[C@@H]4CC=C5C[C@@H](O[C@@H]6O[C@H](CO)[C@@H](O)[C@H](O)[C@H]6N)CC[C@]5(C)[C@H]4CC[C@]3(C)[C@H]1[C@@H]2C.Cl | 41 | Dose-dependent effect | 82 | Dose-dependent effect | Non-toxic | 78.76 | Non-toxic | Dose-dependent effect | Non-toxic | Non-toxic
